Laboratory results reported in ChEMBL document CHEMBL1142921, “Synthesis of DL-standishinal and its related compounds for the studies on structure-activity relationship of inhibitory activity against aromatase” (Bioorg Med Chem, 2007).

Key:
Conditions in all cases: 0.5 h
Aromatase [1] = target: T1, Aromatase (Homo sapiens, UniProt P11511); assay: Inhibition of human recombinant aromatase at 3 uM after 30 mins relative to control
T1 sequence (P11511 whole entry): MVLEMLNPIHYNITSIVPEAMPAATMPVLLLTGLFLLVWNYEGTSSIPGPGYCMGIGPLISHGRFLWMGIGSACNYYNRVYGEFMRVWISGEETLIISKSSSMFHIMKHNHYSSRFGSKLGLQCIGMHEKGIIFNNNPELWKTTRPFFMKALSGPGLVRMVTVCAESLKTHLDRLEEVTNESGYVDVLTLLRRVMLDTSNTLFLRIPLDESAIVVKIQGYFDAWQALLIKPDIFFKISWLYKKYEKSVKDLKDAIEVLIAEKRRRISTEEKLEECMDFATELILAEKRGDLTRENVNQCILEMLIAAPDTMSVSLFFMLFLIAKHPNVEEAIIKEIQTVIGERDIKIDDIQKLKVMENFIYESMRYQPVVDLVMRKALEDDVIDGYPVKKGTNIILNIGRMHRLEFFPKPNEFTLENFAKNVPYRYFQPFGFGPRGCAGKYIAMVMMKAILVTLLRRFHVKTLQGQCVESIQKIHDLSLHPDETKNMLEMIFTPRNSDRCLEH
How it was run: (§1)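 Human recombinant aromatase (CYP19) expressed in insect cells via baculovirus; fluorogenic substrate methoxy-4-trifluoromethylcoumarin, 3 µM in the reaction. Compounds in acetone, serially diluted 1:3 in NADPH-cofactor buffer. Reaction started with prewarmed enzyme–substrate mix, 30 min at 37 °C. Fluorescence read at 409 nm excitation / 530 nm emission. Blank lacks enzyme. Inhibition as % of no-inhibitor control; mean ± SD, n = 4; Student t test.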

Aromatase [2] = target: T1, Aromatase; assay: Inhibition of human recombinant aromatase at 10 uM after 30 mins relative to control; how it was run: as §1
Aromatase [3] = target: T1, Aromatase; assay: Inhibition of human recombinant aromatase at 300 nM after 30 mins relative to control; how it was run: as §1
Aromatase [4] = target: T1, Aromatase; assay: Inhibition of human recombinant aromatase at 1 uM after 30 mins relative to control; how it was run: as §1

SMILES	inhibition at 3 µM (Aromatase [1]) [%]	inhibition at 10 µM (Aromatase [2]) [%]	inhibition at 0.3 µM (Aromatase [3]) [%]	inhibition at 1 µM (Aromatase [4]) [%]
CC(C)c1cc(C=O)c([C@@]2(C)CCCC(C)(C)[C@@H]2C=O)cc1O	3.3	9.2	5.9	< 0
COc1cc2c(cc1C(C)C)CC[C@H]1C(C)(C)CCC[C@]21C	4.1	4.8	9	2.2
COc1cc2c(cc1C(C)C)C=C[C@@H]1C(C)(C)CCC[C@]21C	18.6	19.8	16.2	19.7
COc1cc2c(cc1C(C)C)CC[C@@H]1C(C)(C)CCC[C@]21C	18.4	19.7	15.2	15.9
COc1cc2c(cc1C(C)C)C(=O)C[C@H]1C(C)(C)CCC[C@]21C	6.7	19.8	< 0	18.1
COc1cc2c(cc1C(C)C)C(=O)C[C@@H]1C(C)(C)CCC[C@]21C	23.9	19.5	20.7	28.7
CC(C)c1cc(C=O)c([C@@]2(C)CCCC(C)(C)[C@H]2C=O)cc1O	24.9	25.1	22.2	24.5
CC(=O)N1CCN(c2ccc(OC[C@H]3CO[C@](Cn4ccnc4)(c4ccc(Cl)cc4Cl)O3)cc2)CC1 [KETOCONAZOLE]	87.5	87.9	81.7	84.2
N#Cc1ccc(C(c2ccc(C#N)cc2)n2cncn2)cc1 [LETROZOLE]	83.8	92.5	89.3	91.1
CC(C)c1cc(C=O)c2c(c1O)[C@H](O)[C@H]1C(C)(C)CCC[C@]21C [STANDISHINAL]	6.7	23.7	1.1	10.3
